The source of these data is ChEMBL document CHEMBL1932933, “A small chemical library of 2-aminoimidazole derivatives as BACE-1 inhibitors: Structure-based design, synthesis, and biological evaluation” (Eur J Med Chem, 2012).

Series [1] in a line: Inhibition of BACE1 in chicken primary telencephalon neurons assessed as reduction of amyloid beta40 secretion after 24 hrs by ELISA. Details: species or system Gallus gallus; call rule not given here. The procedure, abridged:
(§1)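 Aβ secretion from neurons after 24 h of inhibitor treatment. Data were corrected for mean neuron viability from an MTT reduction assay run after 24 h of treatment. Values are the mean of three independent experiments.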

A short description of series [2]: Inhibition of BACE1 in chicken primary telencephalon neurons assessed as reduction of amyloid beta42 secretion after 24 hrs by ELISA. Details: species or system Gallus gallus. The procedure, abridged: as §1
A short description of series [3]: Solubility of the compound. The series is classed as physicochemical.
Series [4] in a line: Inhibition of BACE1 in chicken primary telencephalon neurons assessed as reduction of amyloid beta38 secretion after 24 hrs by ELISA. Set-up: species or system Gallus gallus. In short, it runs like this:
as §1

The target of series [5] is T1, Beta-secretase 1 (Homo sapiens, UniProt P56817). Put plainly: Inhibition of BACE1 using methoxycoumarin-Ser-Glu-Val-Asn-Leu-Asp-Ala-Glu-Phe-Lys-dinitrophenyl as substrate preincubated 1 hr before substrate addition measured after 15 mins by FRET assay.
T1 sequence (P56817 whole entry): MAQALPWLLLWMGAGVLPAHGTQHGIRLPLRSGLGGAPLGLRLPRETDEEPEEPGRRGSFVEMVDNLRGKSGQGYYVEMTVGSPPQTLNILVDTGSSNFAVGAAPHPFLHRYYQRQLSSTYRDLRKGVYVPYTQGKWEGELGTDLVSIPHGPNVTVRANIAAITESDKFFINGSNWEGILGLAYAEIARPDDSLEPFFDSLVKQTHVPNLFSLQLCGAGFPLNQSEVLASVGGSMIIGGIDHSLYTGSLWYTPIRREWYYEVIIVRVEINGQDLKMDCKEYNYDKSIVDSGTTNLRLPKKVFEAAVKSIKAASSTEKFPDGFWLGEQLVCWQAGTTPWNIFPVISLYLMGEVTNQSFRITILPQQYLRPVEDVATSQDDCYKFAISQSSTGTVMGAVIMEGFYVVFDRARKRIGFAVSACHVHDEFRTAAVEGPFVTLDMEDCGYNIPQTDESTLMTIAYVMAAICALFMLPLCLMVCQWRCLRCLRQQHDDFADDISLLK
A short description of series [6]: Permeability of the compound by PAMPA. The series is classed as ADME. The following applies: read-out: permeability.
Series [7] can be described thus: Cytotoxicity against chicken primary telencephalon neurons at 50 uM after 24 hrs by MTT assay. Set-up: species or system Gallus gallus.
A short description of series [8]: Cytotoxicity against chicken primary telencephalon neurons at 25 uM after 24 hrs by MTT assay. Set-up: species or system Gallus gallus.
The target of series [9] is T1, Beta-secretase 1. The series is described as follows: Inhibition of BACE1 using methoxycoumarin-Ser-Glu-Val-Asn-Leu-Asp-Ala-Glu-Phe-Lys-dinitrophenyl as substrate at 100 uM preincubated 1 hr before substrate addition measured after 15 mins by FRET assay.
Where [10] appears, read: Gallus gallus, 24 h, read-out: IC50.

Consider `Nc1nc(Cc2ccc(-c3ccc(C(F)(F)F)cc3)cc2)cn1Cc1cc(F)cc(F)c1`, for which the IC50 entry in series [1] is “Not Active”; in [2] it was “Not Active”; in [4], “Not Active”; in series [5] it was 5.59 µM. The solubility entry in series [3] is given as “Insoluble”.

For `CCn1cc(C(=O)O)c(=O)c2cc(F)c(N3CCNCC3)nc21` [ENOXACIN], the Papp in series [6] worked out at 0.3 ×10⁻⁶ cm/s.

In the case of `Cn1c(=O)c2c(ncn2C)n(C)c1=O` [CAFFEINE], in series [6], the Papp worked out at 0.9 ×10⁻⁶ cm/s.

Take `COc1cc(OC)cc(-c2ccc(Cc3cn(Cc4cc(F)cc(F)c4)c(N)n3)cc2)c1`: the Activity entry in series [7] is “Toxic”. Besides, in series [6], the Papp was 3.2 ×10⁻⁶ cm/s. Moreover, the IC50 in series [1] (setting [10]) came out at 35 µM; in series [2] (setting [10]), 27 µM; in series [4] (setting [10]), 33 µM; in series [5], 7.32 µM.

`CN(C)CCCN1c2ccccc2Sc2ccccc21` [PROMAZINE]: in series [6], the Papp was 11.5 ×10⁻⁶ cm/s.

Take `CN1C(C(=O)Nc2ccccn2)=C(O)c2ccccc2S1(=O)=O` [PIROXICAM]: the Papp in [6] came out at 0.4 ×10⁻⁶ cm/s.

As for `COc1cc(OC)cc(-c2ccc(Cc3cn(Cc4ccc(F)cc4)c(N)n3)cc2)c1`, the Papp in series [6] worked out at 4 ×10⁻⁶ cm/s. The Activity entry in series [8] is “Toxic”. Besides, the IC50 worked out at 23 µM in series [1] (setting [10]), 19 µM in [2] (setting [10]), 15 µM in [4] (setting [10]) and 7.4 µM in [5].

For `Nc1nc(Cc2ccc(-c3cccc4oc5ccccc5c34)cc2)cn1Cc1ccccc1Cl`, the Papp in [6] is 4 ×10⁻⁶ cm/s. The half-maximal inhibitory concentration (IC50) entry was “Not Active” in series [1], “Not Active” in series [2], “Not Active” in [4] and 5.95 µM in series [5].

In series [9], `Nc1nc(Cc2ccccc2)cn1Cc1ccccc1` registered an inhibition of 19.6%.
